Source: the RNAGym collection of RNA variant scans (doi:10.1126/science.aae0568)
This sample holds only a part of the variants without activity.

B1: tRNA (parent)
chain: GUUCCGUUGGCGUAAUGGUAACGCGUCUCCCUCCUAAGGAGAAGACUGCGGGUUCGAGUCCCGUACGGAACG

Variants of: B1
Assay: yeast fitness relative to wild type (ratio to wild type); higher = fitter; tRNA-Arg(CCU), competitive growth, 37 C, YPD
How it was run: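 Amplicons of the tRNA-Arg(CCU) gene were sequenced, 100-nucleotide paired-end, from the start population and from each end population of a pooled yeast competition. The competition, in six parallel replicates, lasted 24 hours in YPD at 37°C. Fitness relative to wild type was calculated from changes in genotype frequencies. Genotypes had to have ≥ 100 starting reads, and estimates < 0.5 were set to 0.5.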

Variant | yeast fitness
U3A C11U U35C A65C | ≤ 0.5
U3A C22G C27G U59C C62U G68U | ≤ 0.5
U3A C22G C29U G63A | ≤ 0.5
U3A C22U G39A | ≤ 0.5
U3A C22U G39A C66U | 0.576
U3A C24A C30U C62U | ≤ 0.5
U3A C24A C34U U54G | ≤ 0.5
U3A C24A G63A U64A | ≤ 0.5
U3A C24A U28C C61A | ≤ 0.5
U3A C24G A57U | ≤ 0.5
U3A C24G C29A G50C A57C | ≤ 0.5
U3A C24G C29A G50C A57C C66U | ≤ 0.5
U3A C24G C31U G52C | ≤ 0.5
U3A C24G C33G C55U | ≤ 0.5
U3A C24G C60G | 0.645
U3A C24U U32C | 0.513
U3A C24U U53A | 0.548
U3A C27A A69U | 0.627
U3A C27A C30G G39A | ≤ 0.5
U3A C27G A43C | ≤ 0.5
U3A C27G A69C | ≤ 0.5

Variant | yeast fitness
U3A C27G C31U C33U A42C A70U | ≤ 0.5
U3A C27G C31U C33U A42C C66U A70C | ≤ 0.5
U3A C27U | 0.853
U3A C27U A37U A69C | ≤ 0.5
U3A C27U G67U | 0.606
U3A C29A | 0.653
U3A C29U | 0.85
U3A C30A | 0.834
U3A C30G | 0.598
U3A C30G A45G C46G G52C G68C | ≤ 0.5
U3A C30G C33U G67U | ≤ 0.5
U3A C30G C55U A70U | ≤ 0.5
U3A C30G C66G | ≤ 0.5
U3A C30G G68A | ≤ 0.5
U3A C30U A42G C61U | 0.602
U3A C30U G56A | ≤ 0.5
U3A C30U G67A | 0.553
U3A C30U U59A A69C | ≤ 0.5
U3A C31G A40U G41U | ≤ 0.5
U3A C31G A43U | 0.597
U3A C31G G67U | 0.542

Variant | yeast fitness
U3A C31U A40C | 0.566
U3A C31U A40C A70G | ≤ 0.5
U3A C31U A57U | 0.598
U3A C31U A70U | 0.688
U3A C31U U35G C62U | ≤ 0.5
U3A C33U | 0.791
U3A C33U A45U | 0.834
U3A C34A C49U C55G | ≤ 0.5
U3A C34U | 0.735
U3A C34U C49A G52A | 0.622
U3A C34U G56C | ≤ 0.5
U3A C46A A69C | 0.997
U3A C46A G67U | 0.603
U3A C46G | 0.982
U3A C46G A70C | 0.715
U3A C46G C49U G56C | 0.734
U3A C46U G48A C55U U59A | ≤ 0.5
U3A C49A | 0.609
U3A C49G | 0.792
U3A C49U | 0.954
U3A C49U A69U | 0.759

Variant | yeast fitness
U3A C55G A65C | ≤ 0.5
U3A C60A | 0.677
U3A C62U U64C | 0.77
U3A G6A C46U | 0.638
U3A G6A G12A A20G C22G U26A G48C G68U | ≤ 0.5
U3A G6A G25C A43C | 0.614
U3A G6C A37U G58A | 0.524
U3A G6C C31A U47G C62A | ≤ 0.5
U3A G6C G17A A37U G58A | ≤ 0.5
U3A G6U G12C C22A | ≤ 0.5
U3A G9A | 0.977
U3A G9A A14C | 0.551
U3A G9A A14C C55G | ≤ 0.5
U3A G9A A14G C66U | 0.575
U3A G9A A37G G68C A69G | ≤ 0.5
U3A G9A C29G | 0.585
U3A G9A C30A A42U C49U U59C A69C | ≤ 0.5
U3A G9A C62G C66G | ≤ 0.5
U3A G9A U19A G44C C61U C62G | ≤ 0.5
U3A G9A U19A G44C G68C | ≤ 0.5
